A word on the inhibition in vivo: it is the relative decrease from the control value, in per cent. As usually defined, the LD50 is the dose at which mortality reaches 50%. Low values mean a more toxic substance, high ones a less toxic substance.

Results on eleven compounds are retold here after ChEMBL document CHEMBL2150887, “Design, Prins-cyclization reaction promoting diastereoselective synthesis of 10 new tetrahydropyran derivatives and in vivo antinociceptive evaluations” (Eur J Med Chem, 2012).

Data set [1] relates to Mus musculus. Kind of data set: Antinociceptive activity in Swiss albino mouse assessed as inhibition of acetic-acid induced abdominal writhing at 30 mg/kg, po administered prior to acetic-acid challenge measured after 30 mins relative to untreated-control. It counts as functional. To be noted: Abdomen, 0.5 h. In a few lines: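 Male Albino-Swiss mice (20-24 g), n = 6, were pretreated orally at 30 mg/kg in 5% ethyl acetate vehicle (5 mL/kg). Writhing was induced with 1.2% (v/v) acetic acid i.p. Writhes (abdominal contraction, body stretching, hind-limb extension) were counted for 30 min starting immediately after injection and compared with the control group. ANOVA/Bonferroni, P < 0.05.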
A general note: In writhing tests, fewer writhes than in controls are read as antinociception.

Data set [2] relates to Mus musculus. The data set is described as follows: Toxicity in Swiss albino mouse assessed as piloerection up to 2000 mg/kg, po measured from 5 hrs post-dose to 14 days relative to untreated-control. Type of data set: organism-based. To be noted: in vivo. On the set-up: dose 2000 mg/kg, route oral. In short, it runs like this: (§1)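 Acute toxicity followed WHO and OECD guidelines. Male Albino-Swiss mice received single oral doses increasing up to 2000 mg/kg. Behaviour (disorientation, hyperactivity, piloerection, hyperventilation) was observed from 5 h after dosing and then daily until day 14. LD50 was estimated by nonlinear regression of % deaths against dose.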

Data set [3] in a line: Toxicity in po dosed Swiss albino mouse. Conditions: in vivo. It counts as organism-based. In a few lines:
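Acute oral toxicity per WHO and OECD guidelines. Male Albino-Swiss mice (20–24 g), 6 per group, held at 20 ± 2 °C on a 12 h light/dark cycle. Given single oral doses rising to 2000 mg/kg, as a suspension in 5% ethyl acetate at 5 mL/kg. Behaviour watched from 5 h after dosing, then daily to day 14. LD50 from nonlinear regression of percent deaths against dose.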

For data set [4], the system named is Mus musculus. Kind of data set: Toxicity in Swiss albino mouse assessed as hyperactivity up to 2000 mg/kg, po measured from 5 hrs post-dose to 14 days relative to untreated-control. It counts as organism-based. To be noted: in vivo. Details: dose 2000 mg/kg, route oral. In a few lines:
as §1

In data set [5] the test system is Mus musculus. Kind of data set: Antinociceptive activity in Swiss albino mouse assessed as increase in tail-flick latency at 30 mg/kg, po measured up to 120 mins relative to untreated-control. It counts as functional, organism-based. On the set-up: dose 30 mg/kg. In a few lines: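 Male Albino-Swiss mice (20-24 g), n = 6 per group, given 30 mg/kg p.o. as a suspension in 5% ethyl acetate vehicle (5 mL/kg). Tail-flick latency was measured every 20 min: two pre-dose readings were averaged as baseline, then six post-dose readings. Results are expressed as % increase over baseline and as AUC from 20-120 min. ANOVA with Bonferroni test, P < 0.05.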
(In general: Thermal pain tests record how soon the animal reacts.)

Data set [6] has as its system Mus musculus. Kind of data set: Neurotoxicity in Swiss albino mouse assessed as alteration in motor activity at 30 mg/kg, po administered 60 mins prior to testing measured for 5 mins by open field test relative to untreated-control. Type of data set: toxicity, organism-based. On the set-up: dose 30 mg/kg, route oral. To be noted: in vivo. In short, it runs like this: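 Male Albino-Swiss mice, n = 6, received 30 mg/kg p.o. or vehicle. Sixty minutes after dosing, each mouse was placed alone in a chamber whose floor was divided into 50 squares of 5 × 5 cm. Squares crossed were counted over 5 min.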

In data set [7] the test system is Mus musculus. Kind of data set: Toxicity in Swiss albino mouse assessed as hyperventilation up to 2000 mg/kg, po measured from 5 hrs post-dose to 14 days relative to untreated-control. It counts as organism-based. On the set-up: dose 2000 mg/kg, route oral. Conditions: in vivo. In short, it runs like this:
as §1

The test system of data set [8] is Mus musculus. Kind of data set: Neurotoxicity in Swiss albino mouse assessed as alteration in motor activity at 30 mg/kg, po administered 60 mins prior to testing measured for 5 mins by rotarod test relative to untreated-control. Type of data set: toxicity, organism-based. On the set-up: dose 30 mg/kg, route oral. To be noted: in vivo. In a few lines: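 Mice were trained twice the day before to stay 5 min on a rotarod turning at 10 rev/min. Twenty-four hours later they received 30 mg/kg p.o. or vehicle. Sixty minutes after dosing they were placed on the roller for 5 min, and the number of falls was recorded as the neurological deficit.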

The subject of data set [9] is Mus musculus. Kind of data set: Toxicity in Swiss albino mouse assessed as disorientation up to 2000 mg/kg, po measured from 5 hrs post-dose to 14 days relative to untreated-control. To be noted: in vivo. It counts as organism-based. Details: dose 2000 mg/kg, route oral. In short, it runs like this: as §1
Data set [10] deals with Mus musculus. Kind of data set: Antinociceptive activity in mouse assessed as inhibition of acetic-acid induced abdominal writhing at 50 mg/kg administered 60 mins prior to acetic-acid challenge. Type of data set: functional. To be noted: Abdomen.

Activity calls are given as the source filed them. The calls are words filed in the database; no cut-off is given here.

In the case of `O=C(O)[C@H]1CCC[C@@H](c2ccc3ccccc3c2)O1`, the inhibition in vivo at 30 mg/kg in the data set on Mus musculus [1] came out at 43.1%. The Activity result with Mus musculus [2], in the data set with Mus musculus [4], with Mus musculus [6], in the data set with Mus musculus [7], in the data set on Mus musculus [8] and in the data set on Mus musculus [9] was “Non-toxic” each time. The compound also registered an LD50 in [3] of over 2000 mg/kg. Further, in the data set on Mus musculus [5], the result was Active.

With `CC[C@@H]1CCC[C@H](C(=O)O)O1` (racemic), the inhibition in vivo at 30 mg/kg in the data set with Mus musculus [1] amounted to 14.1%. Besides, the Activity entry in the data set on Mus musculus [2], in the data set on Mus musculus [4], in the data set on Mus musculus [6], in the data set with Mus musculus [7], with Mus musculus [8] and with Mus musculus [9] was “Non-toxic” each time. Moreover, the LD50 in data set [3] is over 2000 mg/kg. The outcome in the data set with Mus musculus [5] was Active. Also, the inhibition in vivo at 50 mg/kg with Mus musculus [10] is 15%.

As for `O=C(O)[C@H]1CCC[C@@H](c2cccc3ccccc23)O1` (relative stereo), the inhibition in vivo at 30 mg/kg with Mus musculus [1] was determined as 49%. Also, the Activity result with Mus musculus [2], in the data set with Mus musculus [4], with Mus musculus [6], with Mus musculus [7], in the data set with Mus musculus [8] and in the data set with Mus musculus [9] was “Non-toxic” throughout. This compound had a median lethal dose (LD50) in data set [3] of over 2000 mg/kg. For the same compound, the result in the data set on Mus musculus [5] was Active.

Turning to `OC[C@H]1CCC[C@@H](c2ccc3ccccc3c2)O1` (relative stereo), the inhibition in vivo at 30 mg/kg in the data set with Mus musculus [1] was 55.7%. Further, the Activity result in the data set on Mus musculus [2], in the data set with Mus musculus [4], in the data set with Mus musculus [6], in the data set with Mus musculus [7], in the data set with Mus musculus [8] and in the data set with Mus musculus [9] was “Non-toxic” throughout. This compound had a 50% lethal dose (LD50) in data set [3] of over 2000 mg/kg. For the same compound, the result in the data set on Mus musculus [5] was Active.

With `OC[C@H]1CCC[C@@H](c2cccc3ccccc23)O1` (relative stereo), the inhibition in vivo at 30 mg/kg with Mus musculus [1] was determined as 39.2%. Besides, the Activity result in the data set on Mus musculus [2], in the data set with Mus musculus [4], in the data set on Mus musculus [6], in the data set on Mus musculus [7], in the data set with Mus musculus [8] and in the data set on Mus musculus [9] was “Non-toxic” throughout. In data set [3], the median lethal dose (LD50) is over 2000 mg/kg. Further, the result with Mus musculus [5] was Active.

`CC(C)C(=O)OC[C@H]1C[C@@H](Cl)C[C@@H](c2ccc3ccccc3c2)O1` (relative stereo): in the data set with Mus musculus [1], the inhibition in vivo at 30 mg/kg stood at 44.4%. Also, the Activity entry in the data set with Mus musculus [2], in the data set with Mus musculus [4], with Mus musculus [6], with Mus musculus [7], in the data set on Mus musculus [8] and with Mus musculus [9] was “Non-toxic” in each case. Also, the median lethal dose (LD50) in [3] was over 2000 mg/kg. The outcome in the data set with Mus musculus [5] was Active.

For the compound `CC(C)C(=O)OC[C@H]1C[C@@H](Cl)C[C@@H](c2cccc3ccccc23)O1` (relative stereo), the inhibition in vivo at 30 mg/kg in the data set with Mus musculus [1] worked out at 38.4%. For the same compound, the Activity entry with Mus musculus [2], in the data set on Mus musculus [4], in the data set on Mus musculus [6], in the data set on Mus musculus [7], in the data set on Mus musculus [8] and with Mus musculus [9] was “Non-toxic” throughout. In data set [3], this compound displayed a median lethal dose (LD50) of over 2000 mg/kg. Further, the outcome with Mus musculus [5] was Active.

As for `OC[C@H]1C[C@@H](Cl)C[C@@H](c2ccc3ccccc3c2)O1` (relative stereo), the inhibition in vivo at 30 mg/kg in the data set on Mus musculus [1] was 46.6%. The Activity entry with Mus musculus [2], in the data set with Mus musculus [4], in the data set with Mus musculus [6], in the data set with Mus musculus [7], with Mus musculus [8] and with Mus musculus [9] was “Non-toxic” each time. Besides, the LD50 in [3] is over 2000 mg/kg. In the data set on Mus musculus [5], the result was Active.

As to `OC[C@H]1C[C@@H](Cl)C[C@@H](c2cccc3ccccc23)O1` (relative stereo), the inhibition in vivo at 30 mg/kg in the data set on Mus musculus [1] came out at 87.5%. Moreover, the Activity result in the data set with Mus musculus [2], in the data set with Mus musculus [4], with Mus musculus [6], with Mus musculus [7], in the data set with Mus musculus [8] and in the data set with Mus musculus [9] was “Non-toxic” throughout. The median lethal dose (LD50) in [3] was over 2000 mg/kg. Further, in the data set on Mus musculus [5], the result was Active.

As for `O=C(O)[C@H]1C[C@@H](Cl)C[C@@H](c2ccc3ccccc3c2)O1` (relative stereo), the inhibition in vivo at 30 mg/kg in the data set with Mus musculus [1] was 28.1%. Besides, the Activity result in the data set with Mus musculus [2], in the data set with Mus musculus [4], in the data set on Mus musculus [6], in the data set with Mus musculus [7], in the data set on Mus musculus [8] and in the data set with Mus musculus [9] was “Non-toxic” each time. For the same compound, the 50% lethal dose (LD50) in data set [3] is over 2000 mg/kg. The result in the data set on Mus musculus [5] was Active.

Turning to `O=C(O)[C@H]1C[C@@H](Cl)C[C@@H](c2cccc3ccccc23)O1` (relative stereo), in the data set with Mus musculus [1], the inhibition in vivo at 30 mg/kg came out at 54.4%. For the same compound, the Activity result in the data set with Mus musculus [2], in the data set on Mus musculus [4], with Mus musculus [6], with Mus musculus [7], in the data set with Mus musculus [8] and in the data set on Mus musculus [9] was “Non-toxic” in each case. The compound also displayed a 50% lethal dose (LD50) in data set [3] of over 2000 mg/kg. Besides, the outcome in the data set on Mus musculus [5] was inactive.
